According to ChEMBL document CHEMBL1156597, “Structure-activity relationship of kahalalide F synthetic analogues” (J Med Chem, 2008):

How the values were obtained:
[1] = Cytotoxicity against human IGROV cells after 48 hrs by SRB assay; type: functional; settings: for CC50: read-out: LC50 (the source's name)
In short: (§1)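 Cells grown in RPMI 1640 with 10% FBS and penicillin/streptomycin at 37 °C and 5% CO₂, trypsinized, then seeded at 5 × 10³/well. After 18 h drug-free attachment, samples in DMSO/EtOH/PBS (0.5:0.5:99) were added for 48 h continuous exposure. Cells were fixed with cold TCA (1 h, 4 °C) and stained with SRB (10 min). Tris-solubilized stain read at 490 nm. Triplicate wells, mean ± SD; GI₅₀ derived.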

[2] = test system: LoVo; test: Cytotoxicity against human doxorubicin resistant LoVo cells after 48 hrs by SRB assay; type: functional; settings: for CC50: read-out: LC50 (the source's name); in short: as §1
[3] = test system: HT-29; test: Cytotoxicity against human HT29 cells after 48 hrs by SRB assay; type: functional, cell-based; settings: Homo sapiens, HT-29, 48 h; for CC50: read-out: LC50 (the source's name); in short: as §1
[4] = test system: LoVo; test: Cytotoxicity against human LoVo cells after 48 hrs by SRB assay; type: functional; settings: for CC50: read-out: LC50 (the source's name)
[5] = test system: DU-145; test: Cytotoxicity against human DU145 cells after 48 hrs by SRB assay; type: functional, cell-based; settings: Homo sapiens, DU-145, 48 h; for CC50: read-out: LC50 (the source's name); in short: as §1
[6] = test system: HeLa; test: Cytotoxicity against human HeLa cells after 48 hrs by SRB assay; type: functional; settings: for CC50: read-out: LC50 (the source's name); in short: as §1
[7] = test system: PANC-1; test: Cytotoxicity against human PANC1 cells after 48 hrs by SRB assay; type: functional; settings: PANC-1, 48 h; for CC50: read-out: LC50 (the source's name); in short: as §1
[8] = test system: SK-MEL-28; test: Cytotoxicity against human SK-MEL-28 cells after 48 hrs by SRB assay; type: functional, cell-based; settings: Homo sapiens, SK-MEL-28, 48 h; for GI50: read-out: GI50; for CC50: read-out: LC50 (the source's name); in short: as §1
[9] = test system: LNCaP; test: Cytotoxicity against human LNcaP cells after 48 hrs by SRB assay; type: functional; settings: for CC50: read-out: LC50 (the source's name); in short: as §1
[10] = test system: A549; test: Cytotoxicity against human A549 cells after 48 hrs by SRB assay; type: functional, cell-based; settings: Homo sapiens, A549, 48 h; in short: as §1
[11] = test system: K562; test: Cytotoxicity against human K562 cells after 48 hrs by SRB assay; type: functional; settings: K562, 48 h; for CC50: read-out: LC50 (the source's name); in short: as §1
[12] = Cytotoxicity against human IGROV-ET cells after 48 hrs by SRB assay; type: functional; settings: for CC50: read-out: LC50 (the source's name); in short: as §1
[13] = Cytotoxicity against human HeLa-APL cells after 48 hrs by SRB assay; type: functional; in short: as §1
[14] = test system: SK-BR-3; test: Cytotoxicity against human SKBR3 cells after 48 hrs by SRB assay; type: functional; settings: SK-BR-3, 48 h; for GI50: read-out: GI50; for CC50: read-out: LC50 (the source's name); in short: as §1

Q: What does the source list for `C/C=C1\NC(=O)[C@H](CCC2CCCCC2)NC(=O)[C@@H](C(C)C)NC(=O)[C@@H]([C@@H](C)CC)NC(=O)[C@H](NC(=O)[C@H](NC(=O)[C@H](CCCN)NC(=O)[C@H]2CCCN2C(=O)[C@H](NC(=O)[C@@H](NC(=O)[C@@H](NC(=O)[C@H](NC(=O)CCCC(C)C)C(C)C)[C@@H](C)O)C(C)C)C(C)C)[C@@H](C)CC)[C@@H](C)OC(=O)[C@H](C(C)C)NC1=O`?
A: GI50 [1]: 0.372 µM; GI50 ([1]; read-out: GI50): 0.276 µM; CC50 [1]: 0.378 µM; GI50 [2]: 0.224 µM; TGI [2]: 0.258 µM; CC50 [2]: 0.296 µM; GI50 [3]: 0.294 µM; TGI [3]: 0.352 µM; CC50 [3]: 0.359 µM; GI50 [4]: 0.266 µM; TGI [4]: 0.282 µM; CC50 [4]: 0.298 µM; GI50 [5]: 0.472 µM; GI50 ([5]; read-out: GI50): 0.464 µM; CC50 [5]: 0.553 µM; GI50 [6]: 0.304 µM; TGI [6]: 0.313 µM; CC50 [6]: 0.5 µM; GI50 [7]: 1.12 µM; TGI [7]: 1.29 µM; CC50 [7]: 1.49 µM; TGI [8]: 1 µM; GI50 [8]: 1.02 µM; CC50 [8]: 0.983 µM; GI50 [9]: 0.384 µM; TGI [9]: 0.625 µM; CC50 [9]: 0.661 µM; GI50 [10]: 0.857 µM; LC50 [10]: 0.959 µM; GI50 ([10]; read-out: GI50): 0.756 µM; GI50 [11]: 1.42 µM; TGI [11]: 1.41 µM; CC50 [11]: 1.39 µM; GI50 [12]: 0.312 µM; GI50 ([12]; read-out: GI50): 0.232 µM; CC50 [12]: 0.35 µM; GI50 [13]: 0.319 µM; LC50 (concentration giving 50% net cell kill) [13]: 0.617 µM; TGI [13]: 0.499 µM; TGI [14]: 0.205 µM; GI50 [14]: 0.165 µM; CC50 [14]: 0.256 µM

Q: What does the source list for `C/C=C1\NC(=O)[C@H](Cc2ccccc2)NC(=O)[C@@H](C(C)C)NC(=O)[C@@H]([C@H](C)CC)NC(=O)[C@H](NC(=O)[C@H](NC(=O)[C@H](CCCN)NC(=O)[C@H]2CCCN2C(=O)[C@H](NC(=O)[C@@H](NC(=O)[C@@H](NC(=O)[C@H](NC(=O)CCCC(C)C)C(C)C)[C@@H](C)O)[C@@H](C)O)C(C)C)[C@H](C)CC)[C@H](C)OC(=O)[C@H](C(C)C)NC1=O`?
A: CC50 [1]: 0.859 µM; GI50 [2]: 2.99 µM; TGI [2]: 2.9 µM; CC50 [2]: 2.82 µM; GI50 [3]: 11 µM; TGI [3]: 8.87 µM; CC50 [3]: 2.37 µM; GI50 [4]: 2.97 µM; TGI [4]: 3.35 µM; CC50 [4]: 3.77 µM; CC50 [5]: 1.69 µM; CC50 [6]: 1.38 µM; GI50 [7]: 5.51 µM; TGI [7]: 4.56 µM; CC50 [7]: 2.32 µM; CC50 [8]: 1.86 µM; CC50 [9]: 1.4 µM; LC50 [10]: 1.82 µM; CC50 [11]: 1.93 µM; TGI [12]: 1.75 µM; GI50 ([12]; read-out: GI50): 1.91 µM; CC50 [12]: 0.644 µM; LC50 (concentration giving 50% net cell kill) [13]: 1.45 µM; TGI [14]: 2.43 µM; GI50 [14]: 2.07 µM; CC50 [14]: 1.06 µM

Q: Which GI50 [1] does the source give for `C/C=C1\NC(=O)[C@H](Cc2ccccc2)NC(=O)[C@@H](C(C)C)NC(=O)[C@@H]([C@H](C)CC)NC(=O)[C@H](NC(=O)[C@H](NC(=O)[C@H](CCCNC(=O)C(F)(F)F)NC(=O)[C@H]2CCCN2C(=O)[C@H](NC(=O)[C@@H](NC(=O)[C@@H](NC(=O)[C@H](NC(=O)CC[C@@H](C)CC)C(C)C)[C@@H](C)O)C(C)C)C(C)C)[C@H](C)CC)[C@H](C)OC(=O)[C@H](C(C)C)NC1=O` here?
A: 0.276 µM

Q: And the GI50 ([1]; read-out: GI50)?
A: 0.305 µM

Q: And the CC50 [1]?
A: 0.0875 µM

Q: What about the GI50 [2] of the same compound?
A: 0.276 µM

Q: What about the TGI [2] of the same compound?
A: 0.282 µM

Q: What about the CC50 [2] of the same compound?
A: 0.287 µM

Q: What about the GI50 [3] of the same compound?
A: 0.266 µM

Q: And the TGI [3]?
A: 0.301 µM

Q: And the CC50 [3]?
A: 0.342 µM

Q: And the GI50 [4]?
A: 0.311 µM

Q: And the TGI [4]?
A: 0.296 µM

Q: What about the CC50 [4] of the same compound?
A: 0.282 µM

Q: What about the TGI [5] of the same compound?
A: 1.1 µM

Q: What about the GI50 ([5]; read-out: GI50) of the same compound?
A: 1.33 µM

Q: What about the CC50 [5] of the same compound?
A: 0.898 µM

Q: And the GI50 [6]?
A: 0.502 µM

Q: And the TGI [6]?
A: 0.463 µM

Q: What about the CC50 [6] of the same compound?
A: 0.525 µM

Q: And the CC50 [7]?
A: 1.66 µM

Q: And the TGI [8]?
A: 1.54 µM

Q: What about the GI50 [8] of the same compound?
A: 1.91 µM

Q: And the CC50 [8]?
A: 1.22 µM

Q: And the GI50 [9]?
A: 1.46 µM

Q: What about the TGI [9] of the same compound?
A: 1.99 µM

Q: What about the CC50 [9] of the same compound?
A: 1.41 µM

Q: And the LC50 [10]?
A: 1.2 µM

Q: And the TGI [10]?
A: 1.17 µM

Q: What about the GI50 ([10]; read-out: GI50) of the same compound?
A: 1.14 µM

Q: And the CC50 [11]?
A: 1.81 µM

Q: What about the GI50 [12] of the same compound?
A: 0.508 µM

Q: What about the GI50 ([12]; read-out: GI50) of the same compound?
A: 0.489 µM

Q: And the CC50 [12]?
A: 0.528 µM

Q: What about the GI50 [13] of the same compound?
A: 1.21 µM

Q: And the LC50 (concentration giving 50% net cell kill) [13]?
A: 0.789 µM

Q: What about the TGI [13] of the same compound?
A: 0.963 µM

Q: And the TGI [14]?
A: 0.19 µM

Q: What about the GI50 [14] of the same compound?
A: 0.112 µM

Q: And the CC50 [14]?
A: 0.32 µM
